Laboratory results from ChEMBL document CHEMBL1152488, “Synthesis and evaluation of pyrido[1,2-a]pyrimidines as inhibitors of nitric oxide synthases” (Eur J Med Chem, 2009).

Experiments:
[1] = target: Nitric oxide synthase, inducible (Homo sapiens) (UniProt P35228); experiment: Inhibition of human iNOS expressed in insect Sf9 cells assessed as residual activity at 100 uM by Griess assay relative to control
Method in brief: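 Human iNOS made in Sf9 cells, incubated at 37 °C for 20 min in 50 mM triethanolamine pH 7.5 with 1 mM Mg2+, FAD/FMN 5 µM each, 0.5 mM NADPH, 10 µM H4B, CaM and 1 mM L-arginine. Compound 100 µM final. NADPH cleared with lactate dehydrogenase/pyruvate before Griess reaction (543 nm). Residual activity relative to 1% DMSO control; mean of 5 experiments.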

[2] = target: T1, Nitric oxide synthase 3 (Homo sapiens) (UniProt P29474); experiment: Inhibition of human eNOS assessed as residual activity at 100 uM by Griess assay relative to control
T1 sequence (whole entry): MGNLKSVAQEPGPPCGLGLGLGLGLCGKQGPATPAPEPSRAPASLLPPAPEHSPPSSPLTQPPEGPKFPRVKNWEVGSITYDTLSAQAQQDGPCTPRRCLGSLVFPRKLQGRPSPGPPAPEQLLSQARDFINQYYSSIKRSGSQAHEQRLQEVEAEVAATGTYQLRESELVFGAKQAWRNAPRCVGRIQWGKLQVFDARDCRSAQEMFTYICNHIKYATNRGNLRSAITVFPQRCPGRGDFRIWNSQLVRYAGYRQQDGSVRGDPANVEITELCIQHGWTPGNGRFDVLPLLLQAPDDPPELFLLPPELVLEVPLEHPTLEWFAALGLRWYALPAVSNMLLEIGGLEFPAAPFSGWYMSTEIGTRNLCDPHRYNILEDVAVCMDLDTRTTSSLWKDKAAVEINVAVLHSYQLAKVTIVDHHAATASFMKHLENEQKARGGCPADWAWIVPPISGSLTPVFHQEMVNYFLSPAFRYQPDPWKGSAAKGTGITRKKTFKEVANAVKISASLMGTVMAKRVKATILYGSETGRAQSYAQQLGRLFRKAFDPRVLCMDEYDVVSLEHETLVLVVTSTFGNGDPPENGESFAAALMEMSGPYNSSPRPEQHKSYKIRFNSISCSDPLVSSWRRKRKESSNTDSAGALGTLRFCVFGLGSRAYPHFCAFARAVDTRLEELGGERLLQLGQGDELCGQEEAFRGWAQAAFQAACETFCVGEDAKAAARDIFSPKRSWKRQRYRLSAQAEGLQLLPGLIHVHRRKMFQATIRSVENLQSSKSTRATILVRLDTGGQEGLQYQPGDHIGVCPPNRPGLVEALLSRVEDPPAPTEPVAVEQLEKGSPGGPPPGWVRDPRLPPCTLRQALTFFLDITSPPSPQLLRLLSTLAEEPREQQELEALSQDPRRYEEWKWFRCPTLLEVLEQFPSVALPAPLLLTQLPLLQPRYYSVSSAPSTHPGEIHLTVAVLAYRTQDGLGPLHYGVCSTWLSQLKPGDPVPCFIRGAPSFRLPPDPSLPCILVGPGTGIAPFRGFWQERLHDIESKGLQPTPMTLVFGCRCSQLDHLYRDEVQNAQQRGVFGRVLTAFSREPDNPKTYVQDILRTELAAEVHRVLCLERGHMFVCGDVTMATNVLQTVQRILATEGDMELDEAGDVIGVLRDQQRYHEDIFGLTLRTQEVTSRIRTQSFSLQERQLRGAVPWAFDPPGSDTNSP
Method in brief: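 Human eNOS expressed in Pichia pastoris. Incubated 20 min at 37 °C in triethanolamine pH 7.5 with 0.5 mM Ca2+, CaM, H4B 10 µM, FAD/FMN 5 µM, NADPH 0.5 mM, L-arginine 1 mM and compound at 100 µM final. Nitrite read by Griess (543 nm) after LDH/pyruvate NADPH removal; % of 1% DMSO control from 5 experiments.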

[3] = Lipophilicity, log D at pH 7.4 by HPLC method; details: buffer
[4] = target: T2, Nitric oxide synthase, inducible (Mus musculus) (UniProt P29477); experiment: Inhibition of mouse iNOS expressed in insect Sf9 cells assessed as residual activity at 100 uM by Griess assay relative to control
T2 sequence (whole entry): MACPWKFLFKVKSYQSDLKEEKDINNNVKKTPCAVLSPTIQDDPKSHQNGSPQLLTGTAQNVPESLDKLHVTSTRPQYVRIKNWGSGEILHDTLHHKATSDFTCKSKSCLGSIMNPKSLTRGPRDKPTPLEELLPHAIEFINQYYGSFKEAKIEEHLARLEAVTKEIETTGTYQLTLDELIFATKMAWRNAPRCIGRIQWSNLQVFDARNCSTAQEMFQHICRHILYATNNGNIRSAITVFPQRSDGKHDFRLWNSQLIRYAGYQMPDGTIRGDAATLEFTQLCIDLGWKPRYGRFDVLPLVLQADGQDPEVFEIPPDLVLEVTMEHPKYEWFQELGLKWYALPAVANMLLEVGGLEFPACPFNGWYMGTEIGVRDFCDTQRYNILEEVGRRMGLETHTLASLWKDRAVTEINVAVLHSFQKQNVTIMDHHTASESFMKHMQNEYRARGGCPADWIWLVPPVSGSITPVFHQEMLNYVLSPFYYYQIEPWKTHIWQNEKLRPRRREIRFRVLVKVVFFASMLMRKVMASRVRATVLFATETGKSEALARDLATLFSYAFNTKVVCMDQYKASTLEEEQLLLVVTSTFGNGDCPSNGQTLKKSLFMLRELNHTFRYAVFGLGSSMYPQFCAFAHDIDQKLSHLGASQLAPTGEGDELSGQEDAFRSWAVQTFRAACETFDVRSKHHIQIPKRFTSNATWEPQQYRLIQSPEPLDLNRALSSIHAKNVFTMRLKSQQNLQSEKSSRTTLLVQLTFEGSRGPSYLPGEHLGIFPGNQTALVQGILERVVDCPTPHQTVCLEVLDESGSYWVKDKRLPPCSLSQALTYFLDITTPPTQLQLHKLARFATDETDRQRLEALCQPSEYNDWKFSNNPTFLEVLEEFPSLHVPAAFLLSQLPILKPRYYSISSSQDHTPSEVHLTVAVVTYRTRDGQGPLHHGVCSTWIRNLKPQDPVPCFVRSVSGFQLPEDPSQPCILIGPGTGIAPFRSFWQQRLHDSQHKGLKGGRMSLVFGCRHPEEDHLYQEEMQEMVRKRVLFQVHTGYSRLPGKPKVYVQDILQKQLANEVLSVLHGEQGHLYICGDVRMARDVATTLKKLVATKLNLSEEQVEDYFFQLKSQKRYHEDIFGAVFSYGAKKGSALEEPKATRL
Method in brief: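 Murine iNOS produced in Sf9 insect cells. Buffer: 50 mM triethanolamine pH 7.5, 1 mM CHAPS, 10 mM 2-mercaptoethanol, 0.5 mM EDTA. Additions: 1 mM Mg2+, 5 µM FAD, 5 µM FMN, 0.5 mM NADPH, 10 µM H4B, 10 µg/ml CaM, 1 mM L-arginine. Compound at 100 µM final, 37 °C for 20 min. NADPH removed with LDH/pyruvate, then Griess read at 543 nm. Values are % of 1% DMSO control, 5 experiments.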

[5] = target: T3, Nitric oxide synthase 3 (Bos taurus) (UniProt P29473); experiment: Inhibition of bovine eNOS expressed in insect Sf9 cells assessed as residual activity at 100 uM by Griess assay relative to control
T3 sequence (whole entry): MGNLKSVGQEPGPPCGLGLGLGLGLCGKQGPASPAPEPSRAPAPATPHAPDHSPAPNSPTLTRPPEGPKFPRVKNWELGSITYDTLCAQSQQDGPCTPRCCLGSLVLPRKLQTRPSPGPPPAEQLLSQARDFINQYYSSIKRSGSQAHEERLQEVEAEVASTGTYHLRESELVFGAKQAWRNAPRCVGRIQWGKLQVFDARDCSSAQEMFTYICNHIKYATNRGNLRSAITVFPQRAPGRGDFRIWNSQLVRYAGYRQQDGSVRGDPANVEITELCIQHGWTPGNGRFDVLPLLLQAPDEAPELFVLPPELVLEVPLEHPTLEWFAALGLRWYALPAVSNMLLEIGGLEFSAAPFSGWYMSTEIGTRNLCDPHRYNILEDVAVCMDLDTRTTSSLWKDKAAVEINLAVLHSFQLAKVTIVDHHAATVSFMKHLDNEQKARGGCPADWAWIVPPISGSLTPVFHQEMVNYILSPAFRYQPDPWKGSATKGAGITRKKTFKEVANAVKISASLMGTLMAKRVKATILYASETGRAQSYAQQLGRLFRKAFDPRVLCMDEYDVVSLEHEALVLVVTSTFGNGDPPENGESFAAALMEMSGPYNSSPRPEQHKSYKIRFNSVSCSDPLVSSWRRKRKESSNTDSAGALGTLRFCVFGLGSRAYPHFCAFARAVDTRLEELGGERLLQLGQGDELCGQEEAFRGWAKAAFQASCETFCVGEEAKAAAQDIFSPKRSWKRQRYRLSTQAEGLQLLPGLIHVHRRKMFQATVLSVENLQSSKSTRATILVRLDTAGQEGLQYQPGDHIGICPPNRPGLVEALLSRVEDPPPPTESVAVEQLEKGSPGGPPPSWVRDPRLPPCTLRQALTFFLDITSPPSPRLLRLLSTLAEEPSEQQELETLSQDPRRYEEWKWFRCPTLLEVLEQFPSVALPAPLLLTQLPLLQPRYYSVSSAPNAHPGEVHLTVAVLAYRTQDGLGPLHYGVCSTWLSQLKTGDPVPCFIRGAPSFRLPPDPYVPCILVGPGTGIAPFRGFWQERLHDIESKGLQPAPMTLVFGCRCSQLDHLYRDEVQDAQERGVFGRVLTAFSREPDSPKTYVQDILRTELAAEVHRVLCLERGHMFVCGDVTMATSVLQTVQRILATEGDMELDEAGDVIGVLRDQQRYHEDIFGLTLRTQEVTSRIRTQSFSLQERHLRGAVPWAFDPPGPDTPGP
Method in brief: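 Bovine eNOS from Sf9 cells. Reaction: triethanolamine buffer pH 7.5, 0.5 mM Ca2+, 10 µg/ml CaM, 10 µM H4B, FAD, FMN, 0.5 mM NADPH, 1 mM L-arginine, with 100 µM compound, 20 min at 37 °C. After NADPH removal by LDH/pyruvate, nitrite measured by Griess at 543 nm. Expressed as % residual activity versus 1% DMSO control, 5 experiments.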

Sequence of Nitric oxide synthase, inducible (Homo sapiens) (P35228 whole entry): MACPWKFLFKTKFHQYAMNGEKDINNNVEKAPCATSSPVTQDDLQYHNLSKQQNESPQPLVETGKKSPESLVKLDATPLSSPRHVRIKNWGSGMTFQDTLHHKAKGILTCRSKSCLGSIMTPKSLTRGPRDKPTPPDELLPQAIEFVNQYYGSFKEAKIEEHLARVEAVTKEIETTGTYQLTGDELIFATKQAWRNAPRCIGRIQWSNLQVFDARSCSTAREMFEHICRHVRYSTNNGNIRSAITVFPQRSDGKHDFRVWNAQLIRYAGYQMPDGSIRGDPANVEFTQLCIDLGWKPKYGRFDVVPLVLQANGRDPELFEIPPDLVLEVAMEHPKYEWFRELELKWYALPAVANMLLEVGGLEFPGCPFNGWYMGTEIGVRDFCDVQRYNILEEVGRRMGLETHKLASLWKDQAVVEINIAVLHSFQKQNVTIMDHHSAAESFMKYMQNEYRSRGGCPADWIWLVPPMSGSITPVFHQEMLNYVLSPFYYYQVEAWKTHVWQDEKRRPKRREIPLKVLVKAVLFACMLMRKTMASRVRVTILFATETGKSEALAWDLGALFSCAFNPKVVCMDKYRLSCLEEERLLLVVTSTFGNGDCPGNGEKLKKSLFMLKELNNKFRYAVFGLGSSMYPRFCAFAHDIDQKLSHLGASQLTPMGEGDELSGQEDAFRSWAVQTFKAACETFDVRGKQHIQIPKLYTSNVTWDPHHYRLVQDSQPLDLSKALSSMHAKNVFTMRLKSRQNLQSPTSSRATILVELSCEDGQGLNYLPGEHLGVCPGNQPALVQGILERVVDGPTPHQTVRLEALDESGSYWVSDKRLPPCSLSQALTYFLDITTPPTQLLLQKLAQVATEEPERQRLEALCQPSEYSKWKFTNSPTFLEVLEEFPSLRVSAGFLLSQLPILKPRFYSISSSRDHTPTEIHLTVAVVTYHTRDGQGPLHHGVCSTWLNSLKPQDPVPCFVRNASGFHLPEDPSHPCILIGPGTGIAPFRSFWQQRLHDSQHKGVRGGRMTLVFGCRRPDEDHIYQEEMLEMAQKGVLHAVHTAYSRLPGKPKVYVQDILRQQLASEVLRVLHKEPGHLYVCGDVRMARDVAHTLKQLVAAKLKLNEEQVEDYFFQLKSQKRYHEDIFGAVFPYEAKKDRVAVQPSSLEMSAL

Compound	Activity [1] [%]	Activity [2] [%]	logD [3]	Activity [4] [%]	Activity [5] [%]
CC1=CC2=NCC(C(=O)c3ccc(-c4ccc(C(=O)O)cc4)cc3)CN2C=C1 (stereo not drawn)	98	91	–	–	–
COc1ccc2cc(C(=O)C3CN=C4C=CC=C(C)N4C3)ccc2c1 (stereo not drawn)	80	6	1.9	–	–
COc1ccc2cc(C(=O)C3CN=C4C=C(C)C=C(C)N4C3)ccc2c1 (stereo not drawn)	95	121	1.9	–	–
COc1cc(C(=O)C2CN=C3C=CC=CN3C2)cc(OC)c1OC (stereo not drawn)	–	–	–	105	86
CCOc1ccc(C(=O)C2CN=C3C=C(C)C=CN3C2)cc1 (stereo not drawn)	–	–	–	97	87
CC1=CC=CN2CC(C(=O)c3ccccc3)CN=C12 (stereo not drawn)	–	–	–	103	92
CC1=CC2=NCC(C(=O)c3ccc(-c4ccc(F)cc4)cc3)CN2C=C1 (stereo not drawn)	85	46	–	–	–
COc1ccc(C(=O)C2CN=C3C=CC=CN3C2)cc1 (stereo not drawn)	–	–	1.5	100	90
Cc1ccnc(N)c1	29	50	–	–	–
Cc1cccc(N)n1	47	83	–	–	–
CC1=CC=CN2CC(C(=O)c3ccc(C)cc3)CN=C12 (stereo not drawn)	–	–	1.6	100	93
CC1=CC=CC2=NCC(C(=O)c3ccc4cc(C)ccc4c3)CN12 (stereo not drawn)	88	75	2.1	–	–
CC1=CC2=NCC(C(=O)c3ccc(O)cc3)CN2C=C1 (stereo not drawn)	30	46	–	–	–
COc1ccc(COc2ccc(C(=O)C3CN=C4C=C(C)C=CN4C3)cc2)cc1 (stereo not drawn)	101	46	–	–	–
CC1=CC2=NCC(C(=O)c3ccc(C(=O)O)cc3)CN2C=C1 (stereo not drawn)	93	94	–	–	–
CC1=CC2=NCC(C(=O)c3ccc(OCc4ccccc4)cc3)CN2C=C1 (stereo not drawn)	73	75	–	–	–
CC1=CC2=NCC(C(=O)c3ccc(-c4ccc(O)cc4)cc3)CN2C=C1 (stereo not drawn)	96	86	–	–	–
CC1=CC=CC2=NCC(C(=O)c3ccccc3)CN12 (stereo not drawn)	–	–	1.5	104	93
O=C(c1ccc(F)cc1)C1CN=C2C=CC=CN2C1 (stereo not drawn)	67	79	–	–	–
CC1=CC2=NCC(C(=O)c3ccc(C4CCCCC4)cc3)CN2C=C1 (stereo not drawn)	70	42	–	–	–
CC1=CC=CC2=NCC(C(=O)c3ccc(-c4ccccc4)cc3)CN12 (stereo not drawn)	86	20	2.1	–	–
Nc1ccccn1	95	94	–	–	–
Cc1cc(C)nc(N)c1	7	12	–	–	–
COc1ccc(C(=O)C2CN=C3C=CC=CN3C2)cc1OC (stereo not drawn)	–	–	1.4	123	91
CC1=CC2=NCC(C(=O)c3ccc(C#N)cc3)CN2C=C1 (stereo not drawn)	54	75	–	–	–
